{"data": "Measurements of several laboratories", "BCHE": "Cholinesterase (BCHE, Homo sapiens, UniProt P06276)", "note": "Lines come from different studies, so protocols differ."}
{"SMILES": "COc1cc2c(cc1OC)C(=O)C(CC1CCN(Cc3ccccc3)CC1)C2 (centres unmarked)", "target": "BCHE", "assay": "enzyme activity, inhibitor, Ellman", "setting": "1 µM", "endpoint": "inhibition", "value": "22.5%"}
{"SMILES": "Cc1nn(C)cc1-c1nc2c(N3CCN(Cc4ccc(Cl)cc4)CC3)c(Cl)cnc2[nH]1", "target": "Interferon-induced, double-stranded RNA-activated protein kinase (EIF2AK2, Homo sapiens, UniProt P19525)", "assay": "binding, competition with immobilised ligand", "setting": "1 µM", "endpoint": "remaining binding", "value": "95%"}
{"SMILES": "NC(=O)c1cccc(-c2cccc(OC(=O)NC3CCCCC3)c2)c1", "target": "Cocaine esterase (CES2, Homo sapiens, UniProt O00748)", "assay": "enzyme activity, inhibitor", "setting": "pH 7.4", "endpoint": "kinact/KI", "value": "3900 M⁻¹ s⁻¹"}
{"SMILES": "C=CCn1c2cc(OC(=O)CCN3CCN(Cc4ccccc4)CC3)ccc2c2ccnc(C)c21", "target": "BCHE", "assay": "enzyme activity, inhibitor, Ellman", "setting": "1 µM", "endpoint": "inhibition", "value": "29.9%"}
{"SMILES": "C#Cc1n[nH]c2c(-c3cn(C(C)c4ccccn4)c(=O)[nH]c3=O)cc(F)cc12 (centres unmarked)", "target": "Fibroblast growth factor receptor 1 (FGFR1, Homo sapiens, UniProt P11362, V561M)", "assay": "enzyme activity, inhibitor", "setting": "1 µM", "endpoint": "inhibition", "value": "11.4%"}
{"SMILES": "COc1ncccc1-c1cnn2ccc(N3CCN(C(=O)OC(C)C)CC3)nc12", "target": "Dual specificity mitogen-activated protein kinase kinase 5 (MAP2K5, Homo sapiens, UniProt Q13163)", "assay": "binding, competition with immobilised ligand", "setting": "1 µM", "endpoint": "remaining binding", "value": "65%"}
{"SMILES": "Nc1ncc(-c2nc(N3CCOCC3)nc(N3CCOCC3)n2)c(C(F)F)n1", "target": "Peripheral plasma membrane protein CASK (CASK, Homo sapiens, UniProt O14936)", "assay": "binding, competition with immobilised ligand", "setting": "10 µM", "endpoint": "remaining binding", "value": "77%"}
{"SMILES": "CCN(CC)CCCC[C@H](NC(=O)[C@H](CC(C)C)NC(=O)[C@H](C)NC(=O)[C@H](Cc1ccccc1)NC(=O)c1ccc(C(C)(C)C)cc1)C(=O)N[C@@H](CO)C(=O)OC", "target": "Chromatin remodeling regulator CECR2 (CECR2, Homo sapiens, UniProt Q9BXF3)", "assay": "thermal stability, DSF", "setting": "25 µM", "endpoint": "ΔTm", "value": "0.58 °C"}
